Assay results from BindingDB's records for doi:10.1021/acs.jmedchem.5b01723 (Uppsala University, 2016).

Legend:
Carbonic anhydrase 2 [1] = molecular target: T1, Carbonic anhydrase 2 (Homo sapiens, UniProt P00918); test: Binding affinity to human recombinant CA2 expressed in Escherichia coli assessed as association rate constant after 30 secs by surface plasmon resonance assay; settings: read-out: kon (M-1-s-1)
Carbonic anhydrase 12 [2] = molecular target: T2, Carbonic anhydrase 12 (Homo sapiens, UniProt O43570); test: Binding affinity to human recombinant CA12 catalytic domain assessed as dissociation rate constant after 30 secs by surface plasmon resonance assay
Carbonic anhydrase 12 [3] = molecular target: T2, Carbonic anhydrase 12; test: Binding affinity to human recombinant CA12 catalytic domain assessed as association rate constant after 30 secs by surface plasmon resonance assay; settings: read-out: kon (M-1-s-1)
Carbonic anhydrase 13 [4] = molecular target: T3, Carbonic anhydrase 13 (Homo sapiens, UniProt Q8N1Q1); test: Binding affinity to human recombinant CA13 assessed as association rate constant after 30 secs by surface plasmon resonance assay; settings: read-out: kon (M-1-s-1)
Carbonic anhydrase 7 [5] = molecular target: T4, Carbonic anhydrase 7 (Homo sapiens, UniProt P43166); test: Binding affinity to human recombinant CA7 assessed as dissociation rate constant after 30 secs by surface plasmon resonance assay
Carbonic anhydrase 2 [6] = molecular target: T1, Carbonic anhydrase 2; test: Binding affinity to human recombinant CA2 expressed in Escherichia coli assessed as dissociation rate constant after 30 secs by surface plasmon resonance assay
Carbonic anhydrase 13 [7] = molecular target: T3, Carbonic anhydrase 13; test: Binding affinity to human recombinant CA13 assessed as dissociation rate constant after 30 secs by surface plasmon resonance assay
Carbonic anhydrase 7 [8] = molecular target: T4, Carbonic anhydrase 7; test: Binding affinity to human recombinant CA7 assessed as association rate constant after 30 secs by surface plasmon resonance assay; settings: read-out: kon (M-1-s-1)
Carbonic anhydrase 1 [9] = molecular target: T5, Carbonic anhydrase 1 (Homo sapiens, UniProt P00915); test: Binding affinity to human recombinant CA1 expressed in Escherichia coli assessed as dissociation rate constant after 30 secs by surface plasmon resonance assay
Procedure, shortened: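 CA I immobilized by amine coupling (75 µg mL−1 in 10 mM sodium acetate, pH 5) to about 6000 RU. SPR run at 25 °C in PBST with 2 % DMSO, pH 7.4. Ligand given as 2-fold series, 15.6–2000 nM, at 30 or 90 µL min−1. Association 30 s, dissociation 180 s; sulphanilamide 200 µM regeneration where needed. kd from non-linear fit to one-step binding with mass transport.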

Carbonic anhydrase 1 [10] = molecular target: T5, Carbonic anhydrase 1; test: Binding affinity to human recombinant CA1 expressed in Escherichia coli assessed as association rate constant after 30 secs by surface plasmon resonance assay
Procedure, shortened: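 Full-length enzyme amine-coupled to a carboxymethyl-dextran chip (75 µg/mL in 10 mM sodium acetate pH 5, about 6000 RU). SPR at 25 °C in PBST pH 7.4 with 2% DMSO. Ligands injected as 2-fold series, 15.6–2000 nM, at 30 or 90 µL/min. Association 30 s, dissociation 180 s. Regeneration with 200 µM sulphanilamide. ka from non-linear fit to a one-step binding model with mass transport.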

T5 sequence (P00915 whole entry): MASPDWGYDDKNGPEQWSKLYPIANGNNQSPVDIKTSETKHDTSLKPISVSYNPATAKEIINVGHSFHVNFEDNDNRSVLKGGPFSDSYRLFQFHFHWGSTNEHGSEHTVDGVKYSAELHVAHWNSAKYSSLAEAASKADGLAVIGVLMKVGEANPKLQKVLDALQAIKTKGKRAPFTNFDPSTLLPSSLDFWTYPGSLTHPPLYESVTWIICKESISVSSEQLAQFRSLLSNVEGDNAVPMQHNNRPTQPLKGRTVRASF
T4 sequence (P43166 whole entry): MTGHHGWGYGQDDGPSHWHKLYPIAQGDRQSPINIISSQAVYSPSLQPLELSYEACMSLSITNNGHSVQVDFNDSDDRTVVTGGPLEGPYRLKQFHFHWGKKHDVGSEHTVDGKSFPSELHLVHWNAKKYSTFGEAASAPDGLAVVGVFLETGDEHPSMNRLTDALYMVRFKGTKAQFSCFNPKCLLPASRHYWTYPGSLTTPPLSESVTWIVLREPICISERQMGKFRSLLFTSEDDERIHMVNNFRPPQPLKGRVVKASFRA
T2 sequence (O43570 whole entry, the tested form may be a part): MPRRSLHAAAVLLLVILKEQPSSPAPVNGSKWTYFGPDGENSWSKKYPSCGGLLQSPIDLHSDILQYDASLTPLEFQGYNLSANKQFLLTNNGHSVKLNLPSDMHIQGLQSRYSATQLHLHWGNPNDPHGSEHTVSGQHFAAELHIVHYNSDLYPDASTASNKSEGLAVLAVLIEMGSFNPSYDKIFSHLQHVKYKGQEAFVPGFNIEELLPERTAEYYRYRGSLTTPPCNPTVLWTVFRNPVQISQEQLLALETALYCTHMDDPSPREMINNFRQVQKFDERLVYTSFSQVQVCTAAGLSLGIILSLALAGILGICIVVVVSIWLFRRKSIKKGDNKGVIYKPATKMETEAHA
T3 sequence (Q8N1Q1 whole entry): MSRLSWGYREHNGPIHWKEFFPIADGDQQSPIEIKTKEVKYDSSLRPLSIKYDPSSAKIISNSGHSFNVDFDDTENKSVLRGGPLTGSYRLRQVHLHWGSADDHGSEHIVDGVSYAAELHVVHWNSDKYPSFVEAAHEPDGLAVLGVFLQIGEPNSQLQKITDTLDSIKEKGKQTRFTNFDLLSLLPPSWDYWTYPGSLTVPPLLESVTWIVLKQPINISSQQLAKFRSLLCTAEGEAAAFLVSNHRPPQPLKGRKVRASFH

Row | Compound | kon (Carbonic anhydrase 2 [1]) [M⁻¹ s⁻¹] | koff (Carbonic anhydrase 12 [2]) [s⁻¹] | kon (Carbonic anhydrase 12 [3]) [M⁻¹ s⁻¹] | kon (Carbonic anhydrase 13 [4]) [M⁻¹ s⁻¹] | koff (Carbonic anhydrase 7 [5]) [s⁻¹] | koff (Carbonic anhydrase 2 [6]) [s⁻¹] | koff (Carbonic anhydrase 13 [7]) [s⁻¹] | kon (Carbonic anhydrase 7 [8]) [M⁻¹ s⁻¹] | koff (Carbonic anhydrase 1 [9]) [s⁻¹] | kon (Carbonic anhydrase 1 [10]) [M⁻¹ s⁻¹]
1 | NS(=O)(=O)c1c(F)c(F)c(N2CCCCC2)c(F)c1F [carbonic anhydrase (CA) inhibitors, benzenesulphonamide ligand, 16] | 1.4e+06 | 0.041 | 880000 | 920000 | 0.071 | 0.0093 | 0.011 | 2.6e+06 |  | 
2 | COc1ccc(CNc2c(F)c(F)c(F)c(F)c2S(N)(=O)=O)cc1 [carbonic anhydrase (CA) inhibitors, benzenesulphonamide ligand, 15] | 390000 |  |  | 100000 | 0.14 | 0.026 | 0.022 | 30000 | 0.0066 | 110000
3 | CCCS(=O)(=O)c1c(F)c(F)c(S(N)(=O)=O)c(F)c1NC1CCCCCCC1 [carbonic anhydrase (CA) inhibitors, benzenesulphonamide ligand, 13] | 86000 |  |  | 510000 | 0.002 | 0.0087 | 0.0079 | 49000 |  | 
4 | CNc1c(F)c(S(N)(=O)=O)c(F)c(F)c1S(=O)(=O)CCc1ccccc1 [carbonic anhydrase (CA) inhibitors, benzenesulphonamide ligand, 14] | 1.3e+06 | 0.14 | 1.5e+06 |  | 0.013 | 0.0082 |  | 290000 | 0.01 | 390000
5 | CC(C)(C)Nc1c(F)c(S(N)(=O)=O)c(F)c(F)c1S(=O)(=O)CCc1ccccc1 [carbonic anhydrase (CA) inhibitors, benzenesulphonamide ligand, 15] |  | 0.011 | 180000 |  |  |  |  |  |  | 
6 | CCCSc1c(F)c(F)c(S(N)(=O)=O)c(NC2CCCCCCC2)c1F [carbonic anhydrase (CA) inhibitors, benzenesulphonamide ligand, 12] |  | 0.05 | 130000 |  | 0.01 |  |  | 20000 |  | 
